The nature of data set [1]: Cytotoxicity against human HepG2(2.2.15) cells. Format: cell-based. The conditions noted are these: read-out: TC50 (the source's name). In outline: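 Cytotoxicity by MTS: HepG2 2.2.15 cells seeded at 4×10^4 cells/ml for 24 h, exposed to serial dilutions 2.5–160 µg/ml for 3 days; four replicates, viability expressed relative to untreated control; TC50 as 50% cytotoxic concentration.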

Data set [2] in a line: Selectivity index, ratio of TC50 for human HepG2(2.2.15) cells to IC50 for HBV infected in human HepG2(2.2.15) cells assessed as inhibition of surface antigen secretion. The method, boiled down: (§1)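 Selectivity index computed as TC50 (MTS, HepG2 2.2.15, 3 days) divided by IC50 for HBsAg, HBeAg or virion DNA inhibition in the same cell line.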
The test system of data set [3] is Hepatitis B virus. Kind of data set: Antiviral activity against HBV infected in human HepG2(2.2.15) cells assessed as inhibition of surface antigen secretion by EIA. Format: functional, organism-based. In outline: (§2)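 HepG2 2.2.15 cells (HepG2 stably carrying a head-to-tail HBV DNA dimer; MEM, 10% FBS, 37 °C, 5% CO2) treated with compound for 3 days; conditioned medium assayed for secreted HBsAg and HBeAg by enzyme immunoassay; mean and SD, n = 3; IC50 taken as 50% inhibitory concentration.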

The test system of data set [4] is Hepatitis B virus. The data set is described as follows: Antiviral activity against HBV infected in human HepG2(2.2.15) cells assessed as inhibition of viral DNA replication. Format: functional, organism-based. In outline:
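Secreted virion DNA from HepG2 2.2.15 cells after 3 days of compound treatment; HBV DNA isolated from conditioned medium and quantified by SYBR Green real-time PCR (45 cycles, 95 °C 15 s / 58 °C 1 min); mean and SD, n = 3; IC50 as 50% inhibitory concentration.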

Data set [5] deals with Hepatitis B virus. The data set is described as follows: Antiviral activity against HBV infected in human HepG2(2.2.15) cells assessed as inhibition of e antigen secretion by EIA. Format: functional, organism-based. The method, boiled down: as §2
Data set [6] can be described thus: Selectivity index, ratio of TC50 for human HepG2(2.2.15) cells to IC50 for HBV infected in human HepG2(2.2.15) cells assessed as inhibition of viral DNA replication. In outline: as §1
Data set [7] is described as follows: Selectivity index, ratio of TC50 for human HepG2(2.2.15) cells to IC50 for HBV infected in human HepG2(2.2.15) cells assessed as inhibition of e antigen secretion. The method, boiled down:
as §1

Seven molecules from ChEMBL document CHEMBL3407350, “Synthesis and anti-hepatitis B virus activity of C4 amide-substituted isosteviol derivatives” (Bioorg Med Chem, 2015) can be followed below.

The structures appear in SMILES notation. In brackets after ≈: the same amount, converted by molar mass.

For the molecule `C[C@@]12CC[C@@H]3[C@@](CC[C@H]4[C@@]3(C)CCC[C@@]4(C)NC(=O)c3ccc(Br)cc3)(CC1=O)C2`, the CC50 in data set [1] was 14.9 µg/mL (≈ 31.5 µM). In addition, in data set [2], the “Selectivity Index” value came out at 1.41. Moreover, the IC50 in the data set on Hepatitis B virus [3] is 10.5 µg/mL (≈ 22.3 µM).
For the molecule `C[C@@]12CC[C@@H]3[C@@](CC[C@H]4[C@@]3(C)CCC[C@@]4(C)NC(=O)c3ccc(F)cc3)(CC1=O)C2`, the CC50 in data set [1] turned out to be 19.7 µg/mL (≈ 48 µM). The IC50 in the data set with Hepatitis B virus [4] was 7.44 µg/mL (≈ 18.1 µM); in the data set on Hepatitis B virus [5], 12.8 µg/mL (≈ 31.1 µM); with Hepatitis B virus [3], 4.17 µg/mL (≈ 10.1 µM). In addition, the “Selectivity Index” value in data set [2] is 4.73; in data set [6], 2.65; in data set [7] it was 1.54.
For `Nc1ccn([C@@H]2CS[C@H](CO)O2)c(=O)n1` [LAMIVUDINE], in data set [1], the CC50 turned out to be 205 µg/mL (≈ 894 µM). Moreover, the IC50 in the data set with Hepatitis B virus [4] came out at 41 µg/mL (≈ 179 µM); in the data set with Hepatitis B virus [3], 49.1 µg/mL (≈ 214 µM). The “Selectivity Index” value in data set [2] came out at 4.17; in data set [6] it was 5.
On to `C[C@@]12CC[C@@H]3[C@@](CC[C@H]4[C@@]3(C)CCC[C@@]4(C)NC(=O)c3ccc(I)cc3)(CC1=O)C2`, for which, in data set [1], the CC50 was found to be 10.5 µg/mL (≈ 20.3 µM).
As for `CCc1ccc(C(=O)N[C@]2(C)CCC[C@@]3(C)[C@@H]4CC[C@@]5(C)C[C@]4(CC[C@@H]32)CC5=O)cc1`, the CC50 in data set [1] was determined as 21.2 µg/mL (≈ 50.3 µM). For the same molecule, the IC50 was determined as 11.2 µg/mL (≈ 26.6 µM) in the data set with Hepatitis B virus [4], 7.38 µg/mL (≈ 17.5 µM) in the data set with Hepatitis B virus [5] and 5.57 µg/mL (≈ 13.2 µM) in the data set with Hepatitis B virus [3]. Also, the “Selectivity Index” value in data set [2] is 3.8; in data set [6] it was 1.89; in data set [7], 2.87.
As for `Cc1ccc(C(=O)N[C@]2(C)CCC[C@@]3(C)[C@@H]4CC[C@@]5(C)C[C@]4(CC[C@@H]32)CC5=O)cc1`, the CC50 in data set [1] was found to be 18.9 µg/mL (≈ 46.5 µM).
Consider `C[C@@]12CC[C@@H]3[C@@](CC[C@H]4[C@@]3(C)CCC[C@@]4(C)NC(=O)c3ccc(C#N)cc3)(CC1=O)C2`, for which the CC50 in data set [1] turned out to be 10.8 µg/mL (≈ 25.8 µM). Also, the “Selectivity Index” value in data set [2] is reported as 1.28. For the same molecule, in the data set on Hepatitis B virus [3], the IC50 was found to be 8.45 µg/mL (≈ 20.2 µM).

What is called IC50 is the point on the concentration scale where inhibition reaches its midpoint.
